The source made the active and inactive calls. The calls are words filed in the database; no cut-off is given here.
What was measured:
[1] = biological target: Substance-P receptor (Homo sapiens, UniProt P25103, F264Y); assay: Partial noncompetitive inhibition of human F264Y6.51 mutant expressed in HEK293 cells assessed as decrease in SP1-induced [3H]IP accumulation after 20 mins; format: cell-based; settings: read-out: pA2 (converted)
[2] = biological target: Substance-P receptor (Homo sapiens, UniProt P25103); assay: Noncompetitive inhibition of wild type human NK1 receptor expressed in HEK293 cells assessed as decrease in SP1-induced [3H]IP accumulation after 20 mins; format: cell-based
[3] = test system: Gerbillinae; assay: Inhibition of foot tapping response in po dosed gerbil; format: functional
[4] = test system: HEK293; assay: Selectivity ratio of Ki for human NK3 H316W mutant expressed in HEK293 cells to Ki for wild type human NK3 receptor expressed in HEK293 cells; format: cell-based
[5] = biological target: Neuromedin-K receptor (Homo sapiens, UniProt P29371, H316F); assay: Displacement of radioligand [3H]osanetant at human NK3 H316F mutant expressed in HEK293 cells; format: cell-based
[6] = biological target: Neuromedin-K receptor (Homo sapiens, UniProt P29371, Y247F); assay: Displacement of radioligand [3H]osanetant at human NK3 Y247F mutant expressed in HEK293 cells; format: cell-based
[7] = test system: T1, Neuromedin-K receptor (Homo sapiens), P29371 [H316W]; assay: Antagonist activity at human NK3 H316W6.52 mutant expressed in HEK293 cells assessed as decrease in [MePhe7]NKB-induced [3H]IP accumulation after 20 mins; format: functional, cell-based
T1 sequence (whole entry): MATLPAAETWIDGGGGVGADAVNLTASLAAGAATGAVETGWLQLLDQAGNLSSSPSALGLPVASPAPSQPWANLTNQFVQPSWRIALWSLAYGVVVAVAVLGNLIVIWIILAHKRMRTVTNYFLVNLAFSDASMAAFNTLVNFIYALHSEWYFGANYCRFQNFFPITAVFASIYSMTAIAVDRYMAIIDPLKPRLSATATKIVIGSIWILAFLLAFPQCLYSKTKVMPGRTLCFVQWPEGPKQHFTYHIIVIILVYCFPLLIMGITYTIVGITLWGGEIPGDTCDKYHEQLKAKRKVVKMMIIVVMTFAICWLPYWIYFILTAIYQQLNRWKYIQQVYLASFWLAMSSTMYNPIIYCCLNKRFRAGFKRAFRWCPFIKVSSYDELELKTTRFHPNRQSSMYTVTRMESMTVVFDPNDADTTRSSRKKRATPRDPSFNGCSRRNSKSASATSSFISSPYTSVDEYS
Method in brief: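 HEK293 cells transiently expressing human NK3 WT or mutant, labeled with myo-[³H]inositol in LiCl buffer. Antagonist preincubated 20 min at 37 °C, then [MePhe⁷]NKB (0.01 nM–1 μM) added for 45 min at 37 °C. [³H]IP read by SPA beads. Schild analysis of EC50 shift and Emax depression across increasing antagonist concentrations gives pA2, slope and mode of antagonism.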

Sequence of Substance-P receptor (Homo sapiens, UniProt P25103) (P25103 whole entry): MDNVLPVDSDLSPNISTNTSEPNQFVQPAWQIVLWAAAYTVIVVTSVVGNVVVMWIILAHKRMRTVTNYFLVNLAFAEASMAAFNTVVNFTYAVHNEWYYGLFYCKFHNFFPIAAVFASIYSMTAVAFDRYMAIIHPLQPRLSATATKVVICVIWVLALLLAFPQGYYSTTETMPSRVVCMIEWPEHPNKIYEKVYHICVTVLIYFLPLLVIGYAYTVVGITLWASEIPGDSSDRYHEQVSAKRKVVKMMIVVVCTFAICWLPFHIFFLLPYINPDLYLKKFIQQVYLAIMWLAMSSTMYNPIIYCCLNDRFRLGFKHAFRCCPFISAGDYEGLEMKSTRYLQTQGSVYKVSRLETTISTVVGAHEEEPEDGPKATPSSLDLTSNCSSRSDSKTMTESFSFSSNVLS
Sequence of Neuromedin-K receptor (Homo sapiens, UniProt P29371, Y247F) (P29371 whole entry Y247F): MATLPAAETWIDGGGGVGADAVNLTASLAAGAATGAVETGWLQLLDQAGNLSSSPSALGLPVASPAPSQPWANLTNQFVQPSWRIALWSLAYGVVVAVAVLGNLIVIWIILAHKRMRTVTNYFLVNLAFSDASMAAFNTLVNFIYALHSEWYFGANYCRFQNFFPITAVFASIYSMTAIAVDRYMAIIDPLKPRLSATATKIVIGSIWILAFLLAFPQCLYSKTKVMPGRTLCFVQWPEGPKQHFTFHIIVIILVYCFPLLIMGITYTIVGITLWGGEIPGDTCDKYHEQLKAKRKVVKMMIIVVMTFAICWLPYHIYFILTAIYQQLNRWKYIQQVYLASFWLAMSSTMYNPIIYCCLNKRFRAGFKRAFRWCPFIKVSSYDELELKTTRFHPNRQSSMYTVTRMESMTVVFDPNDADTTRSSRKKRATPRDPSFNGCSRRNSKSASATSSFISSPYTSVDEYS
Sequence of Neuromedin-K receptor (Homo sapiens, UniProt P29371, H316F) (P29371 whole entry H316F): as the sequence (P29371 whole entry Y247F) above, with F247Y, H316F counted along it
Sequence of Substance-P receptor (Homo sapiens, UniProt P25103, F264Y) (P25103 whole entry F264Y): as the sequence (P25103 whole entry) above, with F264Y counted along it

Kb [1]: 0.0288 µM
inhibition [2]: Active
Ki [5]: 0.0125 µM
Ki [6]: 0.0039 µM
Activity [7]: inactive
SMILES: Cc1cc(F)ccc1-c1cc(N2CC[C@H](O)[C@H]2CO)ncc1N(C)C(=O)C(C)(C)c1cc(C(F)(F)F)cc(C(F)(F)F)c1
ED50 [3]: 0.4 mg/kg
Ratio Ki [4]: 693

— ChEMBL document CHEMBL2203099, “Identification of a crucial amino acid in the helix position 6.51 of human tachykinin neurokinin 1 and 3 receptors contributing to the insurmountable mode of antagonism by dual NK₁/NK₃ antagonists” (J Med Chem, 2012)
